Source: PubChem BioAssay
In the library only some 1.1% were active in any assay of this set; here they are far more common.
G6PDH CS: L. mesenteroides G6PDH inhibitors, counter-screen for G6PDH-coupled screening assays, biochemical, Leuconostoc mesenteroides enzyme; Purified L. mesenteroides G6PDH, diaphorase/resazurin coupled fluorescence, 45 min; inhibition, % at 5 µM; hit rate 0.12% among 200,000; glucose-6-phosphate dehydrogenase [Leuconostoc mesenteroides]; in the data active = inhibition above about 50%
PMI act satM6P: human PMI activators, high substrate, primary screen, biochemical, fluorescence intensity, near-saturating mannose 6-phosphate; hit rate 0.34% among 190,000; activation factor at 20 µM; Mannose-6-phosphate isomerase (Homo sapiens), P34949; coupled PMI enzyme assay, resazurin fluorescence, 20 min; active compounds read high; 1 = untreated enzyme, 0 = substrate-free blank;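 active = activation factor of 2 or more at 20 µM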
Target sequence (P34949 whole entry, looked up): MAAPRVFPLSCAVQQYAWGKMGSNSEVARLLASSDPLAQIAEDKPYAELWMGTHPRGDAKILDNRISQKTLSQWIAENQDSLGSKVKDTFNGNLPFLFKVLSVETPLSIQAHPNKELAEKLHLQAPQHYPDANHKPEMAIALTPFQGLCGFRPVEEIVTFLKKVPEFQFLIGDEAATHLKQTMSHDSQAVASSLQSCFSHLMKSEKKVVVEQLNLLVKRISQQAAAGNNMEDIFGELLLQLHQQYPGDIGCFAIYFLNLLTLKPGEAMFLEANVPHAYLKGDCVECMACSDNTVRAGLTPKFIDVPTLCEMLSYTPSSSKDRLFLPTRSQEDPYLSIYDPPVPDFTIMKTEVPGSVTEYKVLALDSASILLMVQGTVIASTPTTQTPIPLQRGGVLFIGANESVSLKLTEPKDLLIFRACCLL
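Test system: human phosphomannose isomerase with PGI, G6PDH, diaphorase coupling enzymes / Doses: 20 µM compound, 1% DMSO / Times: enzyme reaction with compound 20 min at room temperature / Measured by: Diaphorase-driven resazurin-to-resorufin fluorescence, excitation 544, emission 590 nm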
Diaphorase inh: diaphorase inhibitors and chemical oxidizers, primary screen, counter-screen for diaphorase-coupled primary assays, biochemical, uHTS, resorufin fluorescence | diaphorase resazurin-to-resorufin fluorescence, NADH, 16 min; bacterial (C. kluyveri) enzyme, not human | inhibition, % at 20 µM | hit rate 0.69% among 190,000 | AID 1217, 2008;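 active = primary screen inhibition at 20 µM above a set limit, cut at about 50% in these data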;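 note: plate controls were DMSO with full reaction for no effect and wells lacking NADH for full effect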
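Assay system: diaphorase enzyme from Clostridium kluyveri; Input: enzyme working solution with 0.14 U/mL diaphorase; Timing: 16 min at room temperature; Technique: resorufin fluorescence, excitation 544 nm, emission 590 nm; Benchmarks: positive control minus NADH, DMSO neutral control.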
Diaphorase act: compounds boosting diaphorase resazurin reduction – biochemical, uHTS, resorufin fluorescence, counter-screen for diaphorase-coupled primary assays, primary screen | Diaphorase/resazurin coupled assay, 16 min; active compounds read high; 1 = vehicle wells, 0 = NADH-free wells | activation factor at 20 µM | hit rate 0.005% among 190,000 | AID 1229, 2008;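 active = diaphorase activity raised at least twofold by the compound at 20 µM; inactive = activation factor below 2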
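Test system: Clostridium kluyveri diaphorase, purified enzyme; input: enzyme 0.07 U/mL final; buffer or medium: 50 mM HEPES pH 7.4 with 4.542 mM MgCl2, 0.005% Tween 20; also added: 0.114 mM NADH and 0.1 mM resazurin, final amounts; schedule: 16 min enzyme reaction, ambient temperature; technique: fluorescence of resorufin, 544 nm excitation, 590 nm emission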
PMI act: activators of human PMI, primary screen, biochemical, fluorescence intensity, near-Km mannose 6-phosphate. hit rate 0.005% among 190,000. purified human PMI, coupled resazurin fluorescence, 20 min; active compounds read high; 1 = vehicle control, 0 substrate-free wells. activation factor at 20 µM;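 active = activation factor of 2 or more at 20 µM, relative to plate controls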
* hit, by the source's call.

SMILES	G6PDH CS	PMI act satM6P	Diaphorase inh	Diaphorase act	PMI act
CCOc1cccc2sc(NN)nc12	-2.4	2.2*	9.3	0.9	1.6
Cc1ccc(O)c(CNc2cccc3cccnc23)c1	17.3	0.4	38.8	0.6	0.7
NNC(=O)c1cc2ccccc2cc1O	-17.2	1	8.7	0.9	0.9
CC(=O)c1c(NCCc2ccccc2)nc(=S)n(-c2ccccc2)c1C	2.5	0.6	87.7*	0.1	0.8
COc1ccc(N=C2S/C(=C\c3ccc(OC(C)C(=O)O)c(OC)c3)C(=O)N2CCc2c[nH]c3ccccc23)cc1 (centres undefined)	8.2	0.7	58.3*	0.4	0.7
O=C(O)C1CCC(Cn2c(SCc3cc(=O)n4cc(Cl)ccc4n3)nc3ccsc3c2=O)CC1 (centres undefined)	-1.1	1.1	24.5	0.8	1.1
CCc1ccc2[nH]c(=O)c(C3C(C#N)=C(N)Oc4c3ccc3cccnc43)cc2c1 (centres undefined)	9.9	0.6	51.6*	0.5	0.8
COc1cc(C)ccc1N(CCCN1C(=O)c2cccc3cccc(c23)C1=O)C(=O)c1cccs1	-22.7	1	72.0*	0.3	0.9
O=C(NC(=S)N(CCCCO)C1CCCCC1)c1sc2ccccc2c1Cl	7.6	1.1	72.2*	0.3	1
Cc1c(Br)c(=O)oc2c(Br)c(O)ccc12	-0.3	1.1	5.1	0.9	1.3
COc1ccc(OC)c(Nc2nc(=O)c3cccnc3s2)c1	28.3	0.6	65.3*	0.3	0.3
CC[n+]1c(/C=C(\C)SC)sc2ccccc21	9.5	2*	1.8	1	1.5
C(=C\c1ccco1)/C1=NN(c2ccccc2)C(c2ccco2)C1 (centres undefined)	-1.2	2.2*	13.3	0.9	1.6
Cc1nn(-c2cccc(C(F)(F)F)c2)c(Cl)c1/C=N/Nc1cccc(C(=O)O)c1	1.7	2.5*	29.9	0.7	1.6
CCOc1c(Cl)cc(C(=O)Nc2cccc(C(=O)O)c2)cc1Cl	9.4	1.1	20.4	0.8	1.1
CCc1cc(N2CCOCC2)cc2c1[nH]c1ccccc12	29.2	0.3	52.7*	0.5	0.4
CC(C)NCc1nnc(-c2ccccc2Cl)o1	-0.9	1	2.2	1	1.1
CC1(C)CC2(CC(c3ccccc3F)c3ccc(O)c(O)c3O2)NC(=S)N1 (centres undefined)	29.3	0.5	67.7*	0.3	0.3
CC(=O)n1cc([C@H]2C=C(C(=O)N3CCN(Cc4ccc5c(c4)OCO5)CC3)O[C@@H](OCc3ccc(CO)cc3)C2)c2ccccc21	6.9	1	23.0	0.8	0.9
OCCN1CCN(Cc2cc(Cl)c3cccnc3c2O)CC1	52.7*	0.5	68.7*	0.3	0.5
CC(/C=N/n1c(-c2ccc(Cl)cc2)n[nH]c1=S)=C\c1ccco1	-25.1	0.7	53.1*	0.5	0.7
Cc1cc(C)c(C)c(N=Nc2nc3ccccc3n2C)c1C	-21.8	0.8	14.3	0.9	0.8
CCc1ccc(/C=N/NC(=O)C(=O)NCCCN2CCOCC2)cc1	13.1	1.1	7.6	0.9	1.1
COC(=O)C(NNc1ccc(F)cc1)(NC(=O)c1ccccc1)C(F)(F)F (centres undefined)	-1.4	2.9*	14.9	0.9	1.7
CCOc1ccc(-n2c(=S)sc3c(=O)[nH]c(SCC(=O)N4CCC(C)CC4)nc32)cc1	-0.1	1.1	61.7*	0.4	0.9
SMILES	G6PDH CS	PMI act satM6P	Diaphorase inh	Diaphorase act	PMI act
Cc1cccc(C=Nc2ccc3c4c(cccc24)CC3)c1O	-27.2	0.5	20.7	0.8	0.6
Oc1ccc(Cl)cc1C=Nc1ccc2c3c(cccc13)CC2	34.1	0.3	60.2*	0.4	0.5
O=C(CC1Nc2cccc3cccc(c23)NC1=O)Nc1ccc(F)cc1 (centres undefined)	12.9	0.5	36.9	0.6	0.9
Cn1c(O)c(C2=c3ccccc3=NC2=O)[nH]c1=S	-4.7	0.9	-4.9	1	1
CCOC(=O)N1CCC(N2CCCC(C(=O)c3ccccc3OC)C2)CC1 (centres undefined)	7.8	1	3.9	1	0.9
COc1ccc(N2CCC(CNC(=S)Nc3cccc(OC)c3)C2)cc1 (centres undefined)	-9.8	0.5	0.0	1	0.7
O=C(N/N=C/c1ccc(OCc2ccccc2)cc1)c1ccncc1	1.1	0.8	6.0	0.9	0.9
Cc1ccc(Nc2nc(=O)c3cccnc3s2)cc1	-5.7	1	10.1	0.9	1
